Results as given in ChEMBL document CHEMBL1123369, “Synthesis and structure-activity relationships of new arylfluoronaphthyridine antibacterial agents” (1986).
Converted amounts (≈) assume the structure as drawn.

Assays:
Format in all cases: functional
Pseudomonas aeruginosa [1] = experiment: compound was evaluated in vitro for the antibacterial activity against Pseudomonas aeruginosa 5007
In short: (§1)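 Twofold agar dilution in brain-heart infusion agar, test range 200 to 0.005 µg/mL, made from a 2000 µg/mL stock. Organisms grown overnight in BHI broth at 36 °C. About 10⁴ organisms inoculated per plate, then incubated 18 h at 36 °C. MIC taken as the lowest concentration giving no visible growth.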

Pseudomonas aeruginosa [2] = experiment: In vitro antibacterial activity against Pseudomonas aeruginosa K799/WT; in short: as §1
Escherichia coli = experiment: In vitro antibacterial activity against Escherichia coli Juhl; in short: as §1
Staphylococcus aureus [3] = experiment: In vitro antibacterial activity against Staphylococcus aureus ATCC 6538P; in short: as §1
[4] = system: Staphylococcus epidermidis; experiment: In vitro antibacterial activity against Staphylococcus epidermidis 3519; in short: as §1
Klebsiella pneumoniae = experiment: In vitro antibacterial activity against Klebsiella pneumoniae 8045; in short: as §1
Klebsiella aerogenes = experiment: In vitro antibacterial activity against Enterobacter aerogenes ATCC 13048; in short: as §1
Streptococcus pyogenes = experiment: In vitro antibacterial activity against Streptococcus pyogenes 930; in short: as §1
Staphylococcus aureus [5] = experiment: In vitro antibacterial activity against Staphylococcus aureus CMX 686B; in short: as §1
Enterococcus faecium = experiment: In vitro antibacterial activity against Streptococcus faecium ATCC 8043; in short: as §1
Acinetobacter sp. = experiment: In vitro antibacterial activity against Acinetobacter species CMX669; in short: as §1
Pseudomonas aeruginosa [6] = experiment: In vitro antibacterial activity against Pseudomonas aeruginosa 5007; in short: as §1
Mus musculus [7] = experiment: In vivo dose(po) inhibiting systemic infections caused by Pseudomonas aeruginosa 5007 in mice.
In short: (§2)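 CF-1 female mice, about 20 g. Infected ip with 0.5 mL of an 18-h BHI culture diluted in 5% hog gastric mucin to 100× LD₅₀. LD₅₀ set by 10-fold dilutions (Reed–Muench, day 6). Compound given in water or dilute NaOH, sc or po, total dose split at 1 and 5 h post-infection. At least 3 dose levels, 10 mice each. Deaths followed 6 days. ED₅₀ from day-6 cumulative mortality by trimmed Logit, with 95% confidence limits.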

Mus musculus [8] = experiment: In vivo dose(sc) inhibiting systemic infections caused by Staphylococcus aureus NCTC 10649 in mice.; in short: as §2
Mus musculus [9] = experiment: In vivo antibacterial activity against systemic infection caused by Pseudomonas aeruginosa 5007 in mice.; in short: as §2
Mus musculus [10] = experiment: In vivo dose(po) inhibiting systemic infections caused by Staphylococcus aureus NCTC 10649 in mice.; in short: as §2
Mus musculus [11] = experiment: In vivo antibacterial activity against systemic infection caused by Staphylococcus aureus NCTC 10649 in mice.; in short: as §2
Mus musculus [12] = experiment: In vivo dose(sc) inhibiting systemic infections caused by Pseudomonas aeruginosa 5007 in mice.; in short: as §2
Mus musculus [13] = experiment: In vivo antibacterial activity against systemic infection caused by Escherichia coli Juhl in mice.; in short: as §2
Mus musculus [14] = experiment: In vivo dose(po) inhibiting systemic infections caused by Escherichia coli Juhl in mice.; in short: as §2
Mus musculus [15] = experiment: In vivo dose(sc) inhibiting systemic infections caused by Escherichia coli Juhl in mice.; in short: as §2

SMILES | MIC (Pseudomonas aeruginosa [2]) | MIC (Escherichia coli) | MIC (Staphylococcus aureus [3]) | MIC [4] | MIC (Klebsiella pneumoniae) | MIC (Klebsiella aerogenes) | MIC (Streptococcus pyogenes) | MIC (Staphylococcus aureus [5]) | MIC (Enterococcus faecium) | MIC (Acinetobacter sp.) | MIC (Pseudomonas aeruginosa [6]) | MIC (Mus musculus [9]) | MIC (Mus musculus [11]) | ED50 (Mus musculus [7]) | ED50 (Mus musculus [8]) | ED50 (Mus musculus [10]) | ED50 (Mus musculus [12]) | further results
CN1CCN(c2nc3c(cc2F)c(=O)c(C(=O)O)cn3-c2ccc(F)cc2)CC1 | 1.56 µg/mL (≈ 3.9 µM) | 0.2 µg/mL (≈ 0.5 µM) | 0.2 µg/mL (≈ 0.5 µM) | 0.39 µg/mL (≈ 0.974 µM) | 0.1 µg/mL (≈ 0.25 µM) | 0.2 µg/mL (≈ 0.5 µM) | 3.1 µg/mL (≈ 7.74 µM) | 0.2 µg/mL (≈ 0.5 µM) | 3.1 µg/mL (≈ 7.74 µM) | 0.2 µg/mL (≈ 0.5 µM) |  |  |  |  |  |  |  | MIC (Pseudomonas aeruginosa [1]): 1.56 µg/mL (≈ 3.9 µM)
O=C(O)c1cn(-c2ccccc2)c2nc(N3CCNCC3)c(F)cc2c1=O | 1.56 µg/mL (≈ 4.23 µM) | 0.2 µg/mL (≈ 0.543 µM) | 1.56 µg/mL (≈ 4.23 µM) | 1.56 µg/mL (≈ 4.23 µM) | 0.1 µg/mL (≈ 0.271 µM) | 0.39 µg/mL (≈ 1.06 µM) | 6.2 µg/mL (≈ 16.8 µM) | 1.56 µg/mL (≈ 4.23 µM) | 50 µg/mL (≈ 136 µM) | 1.56 µg/mL (≈ 4.23 µM) | 1.56 µg/mL (≈ 4.23 µM) |  |  |  |  |  |  | 
O=C(O)c1cn(-c2ccc(F)cc2F)c2nc(N3CCNCC3)c(F)cc2c1=O | 0.39 µg/mL (≈ 0.965 µM) | 0.05 µg/mL (≈ 0.124 µM) | 0.2 µg/mL (≈ 0.495 µM) | 0.39 µg/mL (≈ 0.965 µM) | 0.05 µg/mL (≈ 0.124 µM) | 0.2 µg/mL (≈ 0.495 µM) | 0.78 µg/mL (≈ 1.93 µM) | 0.2 µg/mL (≈ 0.495 µM) | 0.78 µg/mL (≈ 1.93 µM) | 0.39 µg/mL (≈ 0.965 µM) | 0.39 µg/mL (≈ 0.965 µM) | 0.39 µg/mL (≈ 0.965 µM) | 0.12 µg/mL (≈ 0.297 µM) | 7 mg/kg | 0.6 mg/kg | 2.4 mg/kg | 4.6 mg/kg | 
CN1CCN(c2nc3c(cc2F)c(=O)c(C(=O)O)cn3-c2ccc(F)cc2F)CC1 | 3.1 µg/mL (≈ 7.41 µM) | 0.39 µg/mL (≈ 0.932 µM) | 0.2 µg/mL (≈ 0.478 µM) | 0.39 µg/mL (≈ 0.932 µM) | 0.39 µg/mL (≈ 0.932 µM) | 0.39 µg/mL (≈ 0.932 µM) | 1.56 µg/mL (≈ 3.73 µM) | 0.2 µg/mL (≈ 0.478 µM) | 1.56 µg/mL (≈ 3.73 µM) | 0.39 µg/mL (≈ 0.932 µM) | 3.1 µg/mL (≈ 7.41 µM) |  |  |  |  |  |  | 

The next lines start with results.

MIC (Pseudomonas aeruginosa [2]) | MIC (Escherichia coli) | MIC (Staphylococcus aureus [3]) | MIC [4] | MIC (Klebsiella pneumoniae) | MIC (Klebsiella aerogenes) | MIC (Streptococcus pyogenes) | MIC (Staphylococcus aureus [5]) | MIC (Enterococcus faecium) | MIC (Acinetobacter sp.) | MIC (Pseudomonas aeruginosa [6]) | MIC (Mus musculus [9]) | MIC (Mus musculus [11]) | SMILES | ED50 (Mus musculus [7]) | ED50 (Mus musculus [8]) | ED50 (Mus musculus [10]) | ED50 (Mus musculus [12]) | further results
0.39 µg/mL (≈ 1.01 µM) | 0.05 µg/mL (≈ 0.129 µM) | 0.39 µg/mL (≈ 1.01 µM) | 0.78 µg/mL (≈ 2.02 µM) | 0.1 µg/mL (≈ 0.259 µM) | 0.1 µg/mL (≈ 0.259 µM) | 1.56 µg/mL (≈ 4.04 µM) | 0.39 µg/mL (≈ 1.01 µM) | 3.1 µg/mL (≈ 8.02 µM) | 0.39 µg/mL (≈ 1.01 µM) |  | 0.39 µg/mL (≈ 1.01 µM) | 0.25 µg/mL (≈ 0.647 µM) | O=C(O)c1cn(-c2ccc(F)cc2)c2nc(N3CCNCC3)c(F)cc2c1=O | 19.9 mg/kg | 1.6 mg/kg | 7.5 mg/kg | 6.9 mg/kg | MIC (Pseudomonas aeruginosa [1]): 0.39 µg/mL (≈ 1.01 µM); MIC (Mus musculus [13]): 0.05 µg/mL (≈ 0.129 µM); ED50 (Mus musculus [14]): 2.8 mg/kg; ED50 (Mus musculus [15]): 1 mg/kg
0.2 µg/mL (≈ 0.518 µM) | 0.05 µg/mL (≈ 0.129 µM) | 0.5 µg/mL (≈ 1.29 µM) | 0.1 µg/mL (≈ 0.259 µM) | 0.05 µg/mL (≈ 0.129 µM) | 0.1 µg/mL (≈ 0.259 µM) | 0.2 µg/mL (≈ 0.518 µM) | 0.1 µg/mL (≈ 0.259 µM) | 0.39 µg/mL (≈ 1.01 µM) | 0.1 µg/mL (≈ 0.259 µM) | 0.1 µg/mL (≈ 0.259 µM) | 0.1 µg/mL (≈ 0.259 µM) | 0.06 µg/mL (≈ 0.155 µM) | NC1CCN(c2nc3c(cc2F)c(=O)c(C(=O)O)cn3-c2ccc(F)cc2)C1 (stereo not drawn) | 18.2 mg/kg | 0.5 mg/kg | 1.6 mg/kg | 7.4 mg/kg | 
1.56 µg/mL (≈ 3.9 µM) | 0.05 µg/mL (≈ 0.125 µM) | 0.39 µg/mL (≈ 0.974 µM) | 0.78 µg/mL (≈ 1.95 µM) | 0.02 µg/mL (≈ 0.05 µM) | 12.5 µg/mL (≈ 31.2 µM) | 3.1 µg/mL (≈ 7.74 µM) | 0.78 µg/mL (≈ 1.95 µM) | 6.2 µg/mL (≈ 15.5 µM) | 0.2 µg/mL (≈ 0.5 µM) | 1.56 µg/mL (≈ 3.9 µM) |  |  | CC1CN(c2nc3c(cc2F)c(=O)c(C(=O)O)cn3-c2ccc(F)cc2)CCN1 (stereo not drawn) |  |  |  |  | 
